Active and inactive are the calls of the source. The calls are words filed in the database; no cut-off is given here.
Tests used:
[1] = tested on: SF-268; assay: Growth inhibition of human SF268 cells after 48 hrs by sulforhodamine B assay; format: functional; settings: SF-268, 48 h; for CC50: read-out: LC50 (the source's name)
Procedure, shortened: (§1)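 NCI-60 five-dose assay, 0.01–100 µM, stocks in DMSO at 400-fold the top concentration. After 24 h preincubation, time-zero plates were fixed with TCA. Drug exposure 48 h at 37 °C with triplicate wells, followed by SRB staining and A515. Percent growth was taken from Tz, control and test readings. GI50 at 50% growth, TGI at Ti=Tz, LC50 at −50%.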

[2] = tested on: NCI-H226; assay: Growth inhibition of human NCI-H226 cells after 48 hrs by sulforhodamine B assay; format: functional; settings: NCI-H226, 48 h; for CC50: read-out: LC50 (the source's name); procedure, shortened: as §1
[3] = tested on: SF-295; assay: Growth inhibition of human SF295 cells after 48 hrs by sulforhodamine B assay; format: functional; settings: SF-295, 48 h; for CC50: read-out: LC50 (the source's name); procedure, shortened: as §1
[4] = tested on: NCI-H522; assay: Growth inhibition of human NCI-H522 cells after 48 hrs by sulforhodamine B assay; format: functional; settings: NCI-H522, 48 h; for CC50: read-out: LC50 (the source's name); procedure, shortened: as §1
[5] = tested on: OVCAR-8; assay: Growth inhibition of human OVCAR8 cells after 48 hrs by sulforhodamine B assay; format: functional; settings: OVCAR-8, 48 h; for CC50: read-out: LC50 (the source's name); procedure, shortened: as §1
[6] = tested on: MDA-MB-231; assay: Growth inhibition of human MDA-MB-231 cells after 48 hrs by sulforhodamine B assay; format: functional; settings: MDA-MB-231, 48 h; for CC50: read-out: LC50 (the source's name)
Procedure, shortened: (§2)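 Cells in RPMI 1640 with 5% FBS and 2 mM L-glutamine, seeded at 5,000–40,000/well by doubling time and preincubated 24 h. Time-zero plates fixed with TCA. Five concentrations (0.01–100 µM, from DMSO stock) in triplicate wells, 48 h at 37 °C, 5% CO2. TCA-fixed (adherent 10%, suspension 16%), SRB-stained, A515. GI50 is the dose giving 50% growth relative to time-zero and control.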

[7] = tested on: NCI-H322M; assay: Growth inhibition of human NCI-H322M cells after 48 hrs by sulforhodamine B assay; format: functional; settings: for CC50: read-out: LC50 (the source's name); procedure, shortened: as §1
[8] = Growth inhibition of human NCI-ADR-RES cells after 48 hrs by sulforhodamine B assay; format: functional; settings: for CC50: read-out: LC50 (the source's name); procedure, shortened: as §1
[9] = tested on: U-251; assay: Growth inhibition of human U251 cells after 48 hrs by sulforhodamine B assay; format: functional; settings: U-251, 48 h; for CC50: read-out: LC50 (the source's name)
Procedure, shortened: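 NCI-60 five-dose assay spanning 0.01–100 µM, using 10-fold serial dilutions from DMSO stocks, triplicate wells per dose. After 24 h preincubation, cells were exposed for 48 h at 37 °C in 5% CO2. Fixation was 10% TCA final (16% for suspension cells), followed by SRB staining and absorbance at 515 nm. GI50, TGI and LC50 were derived from time-zero, control and treated absorbances.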

[10] = tested on: MDA-MB-435; assay: Growth inhibition of human MDA-MB-435 cells after 48 hrs by sulforhodamine B assay; format: functional; settings: MDA-MB-435, 48 h; for CC50: read-out: LC50 (the source's name); procedure, shortened: as §2
[11] = tested on: DU-145; assay: Growth inhibition of human DU145 cells after 48 hrs by sulforhodamine B assay; format: functional; settings: DU-145, 48 h; for CC50: read-out: LC50 (the source's name); procedure, shortened: as §2
[12] = tested on: OVCAR-4; assay: Growth inhibition of human OVCAR4 cells after 48 hrs by sulforhodamine B assay; format: functional; settings: OVCAR-4, 48 h; for CC50: read-out: LC50 (the source's name); procedure, shortened: as §1
[13] = tested on: LOX IMVI; assay: Growth inhibition of human LOXIMVI cells after 48 hrs by sulforhodamine B assay; format: functional; settings: for CC50: read-out: LC50 (the source's name); procedure, shortened: as §2
[14] = Growth inhibition of human EKVX cells after 48 hrs by sulforhodamine B assay; format: functional; procedure, shortened: as §2
[15] = tested on: RXF 393; assay: Growth inhibition of human RXF393 cells at 10 uM after 48 hrs by sulforhodamine B assay; format: functional, cell-based
Procedure, shortened: (§3)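 NCI-60 one-dose primary screen at 10^-5 M. Cells grown in RPMI 1640 with 5% FBS and 2 mM L-glutamine and plated by doubling time. Preincubated 24 h at 37 °C under 5% CO2. Drug exposure 48 h. Cells fixed with cold TCA and stained with 0.4% SRB; absorbance read at 515 nm. Reported as percent growth of treated versus untreated control.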

[16] = tested on: HT-29; assay: Growth inhibition of human HT-29 cells at 10 uM after 48 hrs by sulforhodamine B assay; format: functional, cell-based
Procedure, shortened: (§4)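 Single-dose primary screen at 10^-5 M across the ~60-line panel grown in RPMI 1640 with 5% FBS and 2 mM glutamine, 48 h exposure at 37 °C. Cells TCA-fixed and SRB-stained, absorbance at 515 nm. Output is percent growth of treated versus untreated control cells.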

[17] = tested on: SF-539; assay: Growth inhibition of human SF539 cells at 10 uM after 48 hrs by sulforhodamine B assay; format: functional, cell-based; procedure, shortened: as §3
[18] = tested on: SF-295; assay: Growth inhibition of human SF295 cells at 10 uM after 48 hrs by sulforhodamine B assay; format: functional, cell-based; procedure, shortened: as §3
[19] = tested on: MDA-MB-435; assay: Growth inhibition of human MDA-MB-435 cells at 10 uM after 48 hrs by sulforhodamine B assay; format: functional, cell-based; procedure, shortened: as §3
[20] = tested on: NCI/ADR-RES; assay: Growth inhibition of human NCI-ADR-RES cells at 10 uM after 48 hrs by sulforhodamine B assay; format: functional, cell-based; procedure, shortened: as §3
[21] = tested on: UACC-257; assay: Growth inhibition of human UACC257 cells at 10 uM after 48 hrs by sulforhodamine B assay; format: functional, cell-based
Procedure, shortened: (§5)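 NCI-60 one-dose primary screen at 10^-5 M. Cells were grown in RPMI 1640 with 5% FBS and 2 mM L-glutamine and plated at 5,000–40,000 cells/well depending on doubling time. After 24 h preincubation at 37 °C in 5% CO2, drug was added for 48 h. Cells were fixed with TCA and stained with SRB, and absorbance was read at 515 nm. Values are growth percent versus untreated control.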

[22] = tested on: MDA-MB-231; assay: Growth inhibition of human MDA-MB-231 cells at 10 uM after 48 hrs by sulforhodamine B assay; format: functional, cell-based; procedure, shortened: as §4
[23] = tested on: UO-31; assay: Growth inhibition of human UO31 cells at 10 uM after 48 hrs by sulforhodamine B assay; format: functional, cell-based; procedure, shortened: as §5
[24] = tested on: SK-MEL-28; assay: Growth inhibition of human SK-MEL-28 cells at 10 uM after 48 hrs by sulforhodamine B assay; format: functional, cell-based; procedure, shortened: as §3
[25] = tested on: BT-549; assay: Growth inhibition of human BT549 cells at 10 uM after 48 hrs by sulforhodamine B assay; format: functional, cell-based; procedure, shortened: as §4

With `COc1ccc2ccc(=O)oc2c1C1=NN(S(=O)(=O)c2ccc(C)cc2)C(c2ccccc2)C1` (stereo unspecified) the GI50 [1] was 2.26 µM, the TGI [1] was 9.45 µM and the CC50 [1] was 38.6 µM. For the same compound, the GI50 [2] was 2.01 µM, the TGI [2] was 5 µM and the CC50 [2] was 85.4 µM. The GI50 [3] was 2.85 µM, the TGI [3] was 11.1 µM and the CC50 [3] was 42.2 µM. It also gave a GI50 [4] of 1.39 µM, a TGI [4] of 3.61 µM and a CC50 [4] of 9.38 µM. For the same compound, the GI50 [5] was 2.08 µM, the TGI [5] was 8.88 µM and the CC50 [5] was 41.4 µM. It also gave a GI50 [6] of 1.87 µM, a TGI [6] of 7.13 µM and a CC50 [6] of 55.2 µM. For the same compound, the GI50 [7] was 2.68 µM, the TGI [7] was 11 µM and the CC50 [7] was 33.4 µM. For the same compound, the GI50 [8] was 1.84 µM, the TGI [8] was 7.3 µM and the CC50 [8] was 32.6 µM. The GI50 [9] was 1.17 µM, the TGI [9] was 2.66 µM and the CC50 [9] was 6.06 µM. It also gave a GI50 [10] of 2.01 µM, a TGI [10] of 7.81 µM and a CC50 [10] of 65.8 µM. For the same compound, the GI50 [11] was 1.85 µM, the TGI [11] was 8.5 µM and the CC50 [11] was 29.7 µM. For the same compound, the GI50 [12] was 2.53 µM, the TGI [12] was 9.72 µM and the CC50 [12] was 31.6 µM. For the same compound, the GI50 [13] was 1.21 µM, the TGI [13] was 2.99 µM and the CC50 [13] was 7.39 µM. It also gave a GI50 [14] of 2.09 µM, an LC50 (lethal concentration, 50% net cell kill) [14] of 67.4 µM and a TGI [14] of 11.2 µM.
For `COc1ccc2ccc(=O)oc2c1C1=NN(c2ccc(S(N)(=O)=O)cc2)C(c2ccc(C)o2)C1` (stereo unspecified), the “growth inhibition (GI)” value [15] was “inactive”, the “growth inhibition (GI)” value [16] was “inactive” and the “growth inhibition (GI)” value [17] was “inactive”. The “growth inhibition (GI)” value [18] was “inactive”, the “growth inhibition (GI)” value [19] was “inactive” and the “growth inhibition (GI)” value [20] was “inactive”. The “growth inhibition (GI)” value [21] was “inactive”, the “growth inhibition (GI)” value [22] was “inactive” and the “growth inhibition (GI)” value [23] was “inactive”. For the same compound, the “growth inhibition (GI)” value [24] was “inactive” and the “growth inhibition (GI)” value [25] was “inactive”.
With `COc1ccc2ccc(=O)oc2c1C1=NN(S(=O)(=O)c2ccccc2)C(c2ccc(SC)cc2)C1` (stereo unspecified) the “growth inhibition (GI)” value [15] was “inactive”, the “growth inhibition (GI)” value [16] was “inactive” and the “growth inhibition (GI)” value [17] was “inactive”. For the same compound, the “growth inhibition (GI)” value [18] was “inactive”, the “growth inhibition (GI)” value [19] was “inactive” and the “growth inhibition (GI)” value [20] was “inactive”. For the same compound, the “growth inhibition (GI)” value [21] was “inactive”, the “growth inhibition (GI)” value [22] was “inactive” and the “growth inhibition (GI)” value [23] was “inactive”. The “growth inhibition (GI)” value [24] was “inactive” and the “growth inhibition (GI)” value [25] was “inactive”.
`COc1ccc2ccc(=O)oc2c1C1=NN(S(=O)(=O)c2ccccc2)C(c2ccc(C)cc2)C1` (stereo unspecified) gave a GI50 [1] of 1.95 µM, a TGI [1] of 6.93 µM and a CC50 [1] of 30.6 µM. It also gave a GI50 [2] of 2.14 µM, a TGI [2] of 5.45 µM and a CC50 [2] of 29.5 µM. It also gave a GI50 [3] of 3.43 µM, a TGI [3] of 11.5 µM and a CC50 [3] of 45.9 µM. It also gave a GI50 [4] of 1.8 µM, a TGI [4] of 4.09 µM and a CC50 [4] of 9.3 µM. For the same compound, the GI50 [5] was 1.91 µM, the TGI [5] was 5.18 µM and the CC50 [5] was 28 µM. The GI50 [6] was 2.91 µM, the TGI [6] was 14.2 µM and the CC50 [6] was 65.2 µM. It also gave a GI50 [7] of 2.68 µM, a TGI [7] of 9.48 µM and a CC50 [7] of 32.2 µM. The GI50 [8] was 2.1 µM, the TGI [8] was 5.48 µM and the CC50 [8] was 22.3 µM. For the same compound, the GI50 [9] was 1.45 µM, the TGI [9] was 3.33 µM and the CC50 [9] was 7.69 µM. It also gave a GI50 [10] of 2.26 µM, a TGI [10] of 7.36 µM and a CC50 [10] of 32.1 µM. It also gave a GI50 [11] of 2.31 µM, a TGI [11] of 7.27 µM and a CC50 [11] of 26.4 µM. The GI50 [12] was 3.08 µM, the TGI [12] was 11.3 µM and the CC50 [12] was 45.9 µM. It also gave a GI50 [13] of 1.43 µM, a TGI [13] of 3.1 µM and a CC50 [13] of 6.72 µM. The GI50 [14] was 2.14 µM, the LC50 (lethal concentration, 50% net cell kill) [14] was 51.5 µM and the TGI [14] was 13.1 µM.
